L major viab: inhibitors of Leishmania major promastigote growth; Leishmania major promastigotes, resazurin fluorescence viability; inhibition, % at 10 µM; hit rate 9% among 200,000; in the data active = inhibition above about 50%;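 note: promastigotes grown with compound for 44 hours at 28 °C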
Diaph act CS: activates diaphorase or chemically reduces, flagging diaphorase assay artifacts; Diaphorase/resazurin coupled assay, resorufin fluorescence, 16 min; active compounds read high; 1 = vehicle wells, 0 = NADH-free wells; activation factor at 20 µM; hit rate 0.005% among 190,000; AID 1229;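 active = diaphorase activity raised at least twofold by the compound at 20 µM; inactive = activation factor below 2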
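test system = bacterial diaphorase enzyme (C. kluyveri) | quantity = enzyme 0.07 U/mL final | reagent = NADH substrate 0.114 mM plus resazurin dye 0.1 mM, final | incubation = 16 min enzyme reaction, ambient temperature | buffer or medium = HEPES pH 7.4 buffer with MgCl2 and Tween 20 | signal = fluorescence of resorufin, 544 nm excitation, 590 nm emission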
PMI act hi M6P: increases human PMI activity with near-saturating mannose 6-phosphate. activation factor at 20 µM. P34949. coupled PMI enzyme assay, resazurin fluorescence, 20 min; active compounds read high; 1 = untreated enzyme, 0 = substrate-free blank. hit rate 0.34% among 190,000;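 active = activation factor of 2 or more at 20 µM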
Target sequence (P34949 whole entry, looked up): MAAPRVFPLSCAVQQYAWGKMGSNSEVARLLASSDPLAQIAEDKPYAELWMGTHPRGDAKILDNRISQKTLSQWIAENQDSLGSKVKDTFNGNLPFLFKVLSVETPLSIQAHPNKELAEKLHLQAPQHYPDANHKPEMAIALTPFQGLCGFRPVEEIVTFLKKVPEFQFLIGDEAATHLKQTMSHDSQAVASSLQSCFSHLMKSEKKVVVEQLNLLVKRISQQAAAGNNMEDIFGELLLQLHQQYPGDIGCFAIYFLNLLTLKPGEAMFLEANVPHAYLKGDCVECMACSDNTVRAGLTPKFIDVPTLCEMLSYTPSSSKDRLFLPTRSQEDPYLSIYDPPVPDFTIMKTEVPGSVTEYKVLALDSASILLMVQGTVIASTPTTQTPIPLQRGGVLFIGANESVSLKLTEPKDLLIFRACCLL
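Test system – human PMI in coupled enzyme assay · Timing – 20 min incubation at room temperature · Detection – Diaphorase-driven resazurin-to-resorufin fluorescence, excitation 544, emission 590 nm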
PMI activator: increases human mannose-6-phosphate isomerase activity; P34949; hit rate 0.005% among 190,000; purified human PMI, coupled resazurin fluorescence, 20 min; active compounds read high; 1 = vehicle control, 0 substrate-free wells; activation factor at 20 µM; AID 1214;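 active = activation factor of 2 or more at 20 µM, relative to plate controls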
WT yeast gro inh: growth inhibition of WT yeast, mitochondrial fusion screen | mitochondrial fusion phenotypic screen, WT strain | inhibition, % at 10 µM | hit rate 2.1% among 190,000; in the data active = inhibition above about 58%; tested in S. cerevisiae
* marks the source's active call; other numbers are inactive results. Only some compounds are listed: those with a hit (about 10% of all), similar ones and a draw of the others.

SMILES | L major viab | Diaph act CS | PMI act hi M6P | PMI activator | WT yeast gro inh
O=C(NCCO)c1nsnc1NCCCl | -5 | 1.2 | 1.1 | 1.1 | -1
Cc1cccn2c(=O)c3c(nc12)N1CCc2ccccc2C1C1(C3)C(=O)NC(=O)N(C)C1=O (stereo not given) | 50* | 0.7 | 1.2 | 1 | -6
COC(=O)C(O)(c1ccc(N(C)S(=O)(=O)c2ccccc2)cc1)C(F)(F)F (stereo not given) | 100* | 0.8 | 1 | 1 | -6
CSc1ccc(CN2CCN(Cc3ccccc3Cl)CC2)cc1 | 82* | 0.8 | 1 | 1 | 34
COCCCn1c(-c2ccc(OC)cc2)cc(C(=O)NC2CCCCCCC2)c1C | 98* | 0.9 | 1 | 0.8 | 55
CC[n+]1c(SC)ccc2cc(OC)ccc21 | 17 | 0.9 | 1.2 | 1.4 | 71*
COCCN1C(=O)NC(=O)/C(=C\c2ccc(Br)cc2)C1=O | -5 | 0.9 | 1.2 | 1.2 | -1
CCCNC(=O)c1c(N)n(Cc2ccc3c(c2)OCO3)c2nc3ccccc3nc12 | 0 | 0.7 | 0.7 | 0.7 | -3
COc1ccc(C(=O)CN2CCOCC2)cc1F | 3 | 0.9 | 1.9 | 1.4 | -6
COc1ccc(CN2C(=O)NC(=O)/C(=C/c3ccc([N+](=O)[O-])o3)C2=O)cc1 | 11 | 0.7 | 0.9 | 1.1 | 12
CCN1CCN(c2ccc([N+](=O)[O-])cc2C=C2C(=O)NC(=O)NC2=O)CC1 | 60* | 0.9 | 1.4 | 1.3 | 14
Cc1ccc(Cl)cc1N1CCN(CCN)CC1 | 100* | 1 | 0.9 | 0.9 | 1
Cc1ccc(/C=C2\C(=O)NC(=O)N(CCc3ccc(F)cc3)C2=O)s1 | 4 | 1.1 | 1.2 | 1.2 | 11
CCCC/C(C)=C/[C@@H](NP(=O)(c1ccccc1)c1ccccc1)c1ccccc1 | 25 | 0.9 | 0.9 | 0.9 | 91*
CCN(CC)c1ccc(CN2CC=C(c3ccc(F)cc3)CC2)cc1 | 96* | 0.9 | 1.1 | 1 | 52
[N-]=[N+]=NCc1cn2cccnc2n1 | -3 | 1.1 | 1.1 | 0.7 | 9
Cc1cc(Br)c(NC(=O)CN2CC=C(c3ccccc3)CC2)c(Br)c1 | 0 | 0.8 | 1 | 1 | 37
O=C(O)CCn1cc(C=C2C(=O)NC(=O)NC2=O)c(-c2cc3ccccc3oc2=O)n1 | -5 | 1 | 1.1 | 1 | -1
COCCCn1c(N)c(C(=O)OCCOC)c2nc3ccccc3nc21 | 4 | 0.9 | 0.9 | 0.8 | -35
C=CCn1c(O)c(/C=N/N2CCCCC2c2cccnc2)c(=O)[nH]c1=S (stereo not given) | -5 | 0.8 | 1 | 0.9 | 3
Cn1cc(NC(=O)CCl)cn1 | 1 | 1 | 1.1 | 1.2 | -14
Cc1ccc(C(=O)N[C@@H](C)CN2C3=NC[C@@H](Cc4ccccc4)N3C[C@H]2Cc2ccc(O)cc2)cc1Br | 52* | 1.1 | 1 | 0.9 | -6
COc1ccc(C2NCc3ccc4c(c3-n3cccc32)OCO4)cc1O (stereo not given) | 74* | 1 | 1 | 0.9 | 4
O=C(c1c[nH]c2ccc(S(=O)(=O)N3CCOCC3)cc2c1=O)N1CCC2(CC1)OCCO2 | -4 | 1 | 1.1 | 1.1 | 11
CN1CCN(c2ccc(Cl)cc2N)CC1 | -3 | 1 | 1 | 1 | 18
SMILES | L major viab | Diaph act CS | PMI act hi M6P | PMI activator | WT yeast gro inh
COc1cc(C(=S)N2CCOCC2)cc(OC)c1OC(=O)Cc1ccccc1 | 5 | 0.8 | 0.9 | 0.9 | -1
CCOc1ccccc1C1SCC(=O)Nc2c1c(=O)[nH]n2C(CC)CC (stereo not given) | -1 | 0.9 | 1 | 1.1 | -8
CC(=O)c1cccc(OCC(O)CN2CC=C(c3ccccc3)CC2)c1 (stereo not given) | 94* | 0.8 | 1 | 1 | 4
CCCC1COC(Cn2cncn2)(c2ccc(Cl)cc2Cl)O1 (stereo not given) | 92* | 0.8 | 0.9 | 0.9 | 11
CCCCCCn1c(O)c(C(C)=NC)c(=O)[nH]c1=O | 0 | 0.9 | 0.9 | 0.9 | 6
CCN1C(=O)/C(=C\c2ccc([N+](=O)[O-])s2)C(=O)NC1=S | 99* | 0.5 | 1.6 | 1.3 | 35
Cc1cccc(-n2c(=S)[nH]c3ccccc3c2=O)n1 | -3 | 1 | 1 | 1 | -16
Cn1cc(C(=O)Cc2ccccc2)c2ccccc21 | 0 | 0.9 | 1 | 0.9 | -10
CCOC(=O)c1ccc(N=Cc2c(O)n(-c3ccccc3F)c(=S)[nH]c2=O)cc1 | 61* | 0.9 | 1.5 | 1.3 | 3
CC(=O)N1CCN(c2ccc([N+](=O)[O-])cc2C=C2C(=O)NC(=O)NC2=O)CC1 | -2 | 0.8 | 1 | 0.9 | 7
Cc1cc(C)cc(N2C(=O)NC(=O)/C(=C/c3cccn3-c3ccc(Cl)cc3)C2=O)c1 | 98* | 1.1 | 1 | 0.9 | 2
CCOC(=O)c1ccc(N=Cc2c(O)n(-c3ccc(OC)cc3)c(=S)[nH]c2=O)cc1 | -2 | 0.9 | 0.5 | 0.7 | -4
CCOC(=O)c1c(N)n(CCCOC(=O)c2ccco2)c2nc3ccccc3nc12 | 82* | 0.9 | 1 | 0.9 | 6
Cc1cc(N2CCCCC2)ccc1C=C1C(=O)N(C)C(=S)N(C)C1=O | 100* | 0.7 | 0.8 | 0.9 | 9
Cc1ccc(CN2CCN(Cc3ccccc3)CC2)cc1 | 19 | 0.9 | 1 | 0.9 | 4
CN(C)c1ccc(/C=C/C=C2/C(=O)NC(=O)N(c3ccccc3)C2=O)cc1 | 96* | 0.6 | 0.5 | 0.7 | 27
CN(C)c1ccc(/C=C2/C(=O)NC(=O)N(CCc3ccc(F)cc3)C2=O)cc1 | 0 | 1 | 1.2 | 1 | 3
COc1cccc(CCNCc2ccc(SC)cc2)c1 | 51* | 0.9 | 1.1 | 1 | 16
CCN(CC)C(=O)c1ccc(NC(=O)COc2ccccc2F)cc1 | -6 | 0.9 | 0.9 | 0.9 | 1
C=CCN1C(=O)NC(=O)/C(=C/C=C/c2ccccc2)C1=O | 100* | 1 | 1.2 | 1.2 | -8
CN1CCC(N(C)c2ncnc3ccc(Br)cc23)CC1 | 52* | 0.9 | 1 | 0.9 | -2
COCCOC(=O)c1c(N)n(Cc2ccc(OC)cc2)c2nc3ccccc3nc12 | 89* | 0.9 | 0.9 | 0.8 | -5
CCCCNC(=O)c1c(N)n(CCCOC)c2nc3ccccc3nc12 | 19 | 0.6 | 0.6 | 0.6 | 17
COc1ccc(CCNCc2ccncc2)cc1 | 90* | 0.8 | 1.1 | 1 | -15
